Series [1] can be described thus: Tmax in mouse at 25 mg/kg, po. The series is classed as ADME, organism-based. As to conditions: in vivo.
Series [2] can be described thus: Half life in mouse at 25 mg/kg, po. The series is classed as ADME, organism-based. As to conditions: in vivo.
Series [3] concerns Trypanosoma brucei brucei. Briefly: Antitrypanosomal activity against bloodstream forms of Trypanosoma brucei brucei strain 427 assessed as growth inhibition measured after 48 hrs by Alamar blue assay. The format is functional, organism-based. As to conditions: Trypanosoma brucei, 427, 48 h. In outline: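 Bloodstream T. b. brucei 427 at 5 x 10^3 cells/well in supplemented HMI-9 with 10% FBS. Compounds in DMSO over 0.01–50 μM, triplicates. After 48 h exposure, Alamar blue was added for 4 h at 37°C. Fluorescence read at ex/em 530/590 nm; suramin was the positive control. EC50 = half-maximal trypanosomal viability.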

The test system of series [4] is Trypanosoma brucei gambiense. As to the kind of experiment: Antitrypanosomal activity against bloodstream forms of Trypanosoma brucei gambiense 130R assessed as growth inhibition incubated for 68 hrs followed by treated with resazurin 4 to 6 hrs by resazurin based fluorescence assay. The format is functional, organism-based. In a few lines:
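Bloodstream 130R at 4x10^4 parasites/well in HMI-9 with 15% heat-inactivated fetal calf and 5% human serum. Eleven 3-fold dilutions spanned 100 to 0.002 μM. Plates ran 68 h at 37 °C in 5% CO2, then resazurin for 4–6 h. Fluorescence read at ex/em 536/588 nm; melarsoprol was the control.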
A general note: Resazurin is reduced to fluorescent resorufin, in cell work by metabolically active cells.

Series [5] deals with Trypanosoma brucei rhodesiense. As to the kind of experiment: Antitrypanosomal activity against bloodstream forms of Trypanosoma brucei rhodesiense STIB 900 assessed as growth inhibition incubated for 70 hrs followed by treated with resazurin 2 to 4 hrs by resazurin based fluorescence assay. The series is classed as functional, organism-based. In a few lines:
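Bloodstream STIB 900 at 2x10^4 parasites/well in HMI-9 with 15% heat-inactivated horse serum. Eleven 3-fold dilutions spanned 100 to 0.002 μM. Plates ran 70 h at 37 °C in 5% CO2, then resazurin for 2–4 h. Fluorescence read at ex/em 536/588 nm; melarsoprol was the control.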

The subject of the next series is HepG2. Briefly: Cytotoxicity against human HepG2 cells assessed as cell growth measured after 72 hrs mby MTT assay. The format is toxicity, cell-based. As to conditions: hepg2, 72 h. In outline:
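HepG2 in DMEM:F12 with 10% FBS were seeded at 5 x 10^5 cells/mL and allowed 18-24 h. Compounds in DMSO over 0.01–300 μM for 72 h. MTT was then added for 30 min, formazan dissolved in DMSO and absorbance read at 550 nm. Triplicates; SDS (10%) and podophyllotoxin were the controls. CC50 = half-maximal cellular viability.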

Series [6] has as its system Trypanosoma brucei rhodesiense. As to the kind of experiment: Inhibition of Trypanosoma brucei rhodesiense MVAT4 strain Cathepsin-L expressed in Pichia pastoris at 10 uM relative to control. In outline:
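Trypanosomal cathepsin L, expressed in Pichia pastoris and purified, was tested at 10 μM after 1 hour. The read-out was percentage inhibition, with E-64 as positive control.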

A short description of series [7]: Metabolic stability in mouse liver microsomes assessed as half life at 0.1 uM measured for every 15 mins by HPLC-MS/MS analysis. The series is classed as ADME, Microsome. As to conditions: 0.25 h. (Liver microsomes are vesicles of endoplasmic reticulum, rich in cytochrome P450 enzymes.)
A short description of series [8]: Metabolic stability in mouse liver S9 fraction assessed as half life at 0.1 uM measured for every 15 mins by HPLC-MS/MS analysis. The series is classed as ADME, subcellular. As to conditions: s9, 0.25 h.
Series [9] in a line: Initial plasma concentration in C57BL/6 mouse at 1 mg/kg, iv measured upto 24 hrs by LC-MS/MS analysis. The series is classed as ADME, organism-based. In a few lines:
(§1)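 Fasted male C57BL/6 mice (n = 3/group) were given a single IV dose of 1 mg/kg. Vehicle was 5% DMSO, 10% solutol and 85% PBS with 20% Captisol, at 1 mL/kg. Blood was taken at 0.083, 0.25, 0.5, 1, 2, 4, 6, 8 and 24 h and spun at 4°C to plasma. Plasma levels were measured by LC-MS/MS and parameters derived by non-compartmental analysis.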

The nature of series [10]: Half life in C57BL/6 mouse at 1 mg/kg, iv measured upto 24 hrs by LC-MS/MS analysis. The series is classed as ADME, organism-based. As to conditions: in vivo. In a few lines: as §1
Series [11] in a line: AUC (0 to t) in C57BL/6 mouse at 1 mg/kg, iv measured upto 24 hrs by LC-MS/MS analysis. The format is ADME, organism-based. As to conditions: in vivo. In a few lines:
as §1

Series [12] in a line: AUC (0 to infinity) in C57BL/6 mouse at 1 mg/kg, iv measured upto 24 hrs by LC-MS/MS analysis. The format is ADME, organism-based. As to conditions: in vivo. In a few lines: as §1
The nature of series [13]: Apparent volume of distribution in C57BL/6 mouse at 1 mg/kg, iv measured upto 24 hrs by LC-MS/MS analysis. As to conditions: in vivo, read-out: Vz. The series is classed as ADME, organism-based. In outline:
as §1

Series [14] in a line: Clearance in C57BL/6 mouse at 1 mg/kg, iv measured upto 24 hrs by LC-MS/MS analysis. The format is ADME, organism-based. As to conditions: in vivo. In outline: as §1
Series [15] in a line: Volume of distribution at steady state in C57BL/6 mouse at 1 mg/kg, iv measured upto 24 hrs by LC-MS/MS analysis. The format is ADME, organism-based. As to conditions: in vivo, read-out: Vdss. In a few lines:
as §1

A short description of series [16]: Mean residence time in C57BL/6 mouse at 1 mg/kg, iv measured upto 24 hrs by LC-MS/MS analysis. As to conditions: in vivo. The format is ADME, organism-based. In a few lines: as §1
A short description of series [17]: Tmax in C57BL/6 mouse at 5 mg/kg, po measured upto 24 hrs by LC-MS/MS analysis. As to conditions: in vivo.
Series [18] in a line: Cmax in C57BL/6 mouse at 5 mg/kg, po measured upto 24 hrs by LC-MS/MS analysis. As to conditions: in vivo.
Series [19] can be described thus: Half life in C57BL/6 mouse at 5 mg/kg, po measured upto 24 hrs by LC-MS/MS analysis. As to conditions: in vivo.
Series [20] in a line: AUC (0 to t) in C57BL/6 mouse at 5 mg/kg, po measured upto 24 hrs by LC-MS/MS analysis. As to conditions: in vivo.
The nature of series [21]: Oral bioavailability in C57BL/6 mouse at 5 mg/kg measured upto 24 hrs by LC-MS/MS analysis. As to conditions: in vivo.
Series [22] is described as follows: AUC (0 to infinity) in C57BL/6 mouse at 5 mg/kg, po measured upto 24 hrs by LC-MS/MS analysis. As to conditions: in vivo.
Series [23] in a line: Mean residence time in C57BL/6 mouse at 5 mg/kg, po measured upto 24 hrs by LC-MS/MS analysis. As to conditions: in vivo.
In series [24] the test system is Trypanosoma brucei rhodesiense. Briefly: In vivo antitrypanosomal activity against Trypanosoma brucei rhodesiense infected in female NMRI mouse assessed survival rate at 200 mg/kg, po qd measured upto 60 days. As to conditions: time <= 60.0 day.
Series [25] relates to Trypanosoma brucei brucei. Briefly: In vivo antitrypanosomal activity against Trypanosoma brucei brucei AnTat1.1 trypomastigotes expressing Renilla luciferase infected in BALB/c mouse assessed reduction in parasitemia at 100 mg/kg, po treated for 5 days. As to conditions: time 5.0 day.
In series [26] the test system is Trypanosoma brucei brucei. Briefly: In vivo antitrypanosomal activity against Trypanosoma brucei brucei AnTat1.1 trypomastigotes expressing Renilla luciferase infected in BALB/c mouse assessed suppression of parasite growth at 100 mg/kg, po treated for 5 days. As to conditions: time 5.0 day.
Series [27] concerns Trypanosoma brucei brucei. As to the kind of experiment: In vivo antitrypanosomal activity against Trypanosoma brucei brucei AnTat1.1 trypomastigotes expressing Renilla luciferase infected in BALB/c mouse assessed suppression of parasite growth at 100 mg/kg, ip treated for 5 days. As to conditions: time 5.0 day.

Activity calls are given as the source filed them. The rule behind the calls is not given here.

One may read the Tmax as the time from dosing to the highest level. What is called half-life is how long it takes for the measured level to halve. Broadly, the EC50 is the concentration at which the effect is half-maximal. Broadly, the CC50 is the concentration giving 50% cytotoxicity. By inhibition is commonly meant the change of the read-out against control, counted positive when it falls. A word on the AUC(0-t): it is the area under the concentration-time curve up to a stated or last time point. The low end stands for low exposure, the high end for high exposure. The term AUC denotes concentration integrated over time. Low readings indicate less exposure, high ones more exposure. As usually defined, the clearance is the volume of plasma or blood freed of the substance per unit of time. A high value points to efficient removal. Broadly, the MRT is a mean duration of stay, worked out from the concentration-time curve. One may read the Cmax as the maximum level reached in the sampled fluid or tissue.

Take `CSc1ccc(OCc2ncc([N+](=O)[O-])n2C)cc1` [FEXINIDAZOLE]: in [1], the Tmax is 15 min. Also, the half-life in series [2] is 48 min.

For the compound `CNC(=O)/C=C/CNC(=O)c1ccc([N+](=O)[O-])s1`, the EC50 in series [3] was determined as 540 nM; in [4], 130 nM; in series [5], 140 nM. Further, the CC50 in the series on HepG2 was over 75000 nM. This compound yielded an inhibition in series [6] of 43.9%. The t1/2 in series [7] and in [8] was over 60 min throughout. This compound also gave a C0 at 24 h in series [9] of 636 ng/mL. In addition, the half-life in series [10] was 24 min; in [19], 30 min. Besides, the area under the curve AUC(0-t) at 24 h stood at 333 ng·h/mL in series [11] and 1700 ng·h/mL in series [20]. The AUC in series [12] is 343.2 ng·h/mL; in [22], 1702.8 ng·h/mL. Besides, the Vd amounted to 1.7 L/kg in [13] and 1.6 L/kg in series [15]. The compound also came in with a clearance in series [14] of 48.8 mL/min/kg. In addition, the MRT in series [16] is 30 min; in [23], 54 min. Also, in series [17], the Tmax came out at 18 min. In series [18], the highest concentration (Cmax) was found to be 1650 ng/mL. The F in series [21] came to 99.2%. Besides, the result in [24], in series [25], in [26] and in series [27] was Active.

The values are drawn from ChEMBL document CHEMBL5532650, “Discovery of an orally active nitrothiophene-based antitrypanosomal agent” (Eur J Med Chem, 2024).
